This passage reports AE activity and EC50 results from ChEMBL document CHEMBL1135138, “2-Aminothiazoles: a new class of agonist allosteric enhancers of A(1) adenosine receptors” (Bioorg Med Chem Lett, 2002).

Calls of active or inactive are those of the source. No cut-off for these calls is given here.

Test [1] has as its target T1, Adenosine receptor A1 (Homo sapiens) (UniProt P30542).
T1 sequence (whole entry): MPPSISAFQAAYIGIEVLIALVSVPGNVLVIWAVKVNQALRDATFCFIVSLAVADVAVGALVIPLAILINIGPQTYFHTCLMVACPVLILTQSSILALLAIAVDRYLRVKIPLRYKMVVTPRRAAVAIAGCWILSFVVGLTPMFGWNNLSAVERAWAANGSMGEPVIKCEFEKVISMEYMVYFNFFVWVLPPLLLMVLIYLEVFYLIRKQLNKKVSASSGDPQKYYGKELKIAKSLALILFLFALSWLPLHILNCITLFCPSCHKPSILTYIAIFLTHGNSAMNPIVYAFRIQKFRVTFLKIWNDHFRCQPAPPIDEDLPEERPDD
The experiment in a line: AE activity is the ratio of specific binding at the end of dissociation to specific binding at the end of 120 min of equilibration at 5 uM concentration to Adenosine A1 receptor. A digest of the protocol: (§1)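 Test agent from DMSO stock was added for 5 min. Dissociation was started with 8-CPT plus GTPγS and stopped after 10 min by glass-fibre filtration. Nonspecific binding (8-CPT/GTPγS, no agent) was subtracted. % = specific binding after dissociation ÷ after equilibration. Means of 2–3 experiments ±SEM.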

Test [2] addresses T2, Adenosine receptor A1 (Homo sapiens, UniProt P30542).
T2 sequence (P30542 whole entry): T1 sequence (whole entry)
The experiment in a line: Effective concentration against Adenosine A1 receptor.

In test [3] the target is T1, Adenosine receptor A1 (Homo sapiens). The experiment in a line: AE activity is the ratio of specific binding at the end of dissociation to specific binding at the end of 120 min of equilibration at 50 uM concentration to Adenosine A1 receptor. In outline:
as §1

The target is the same in test [4]. The experiment in a line: AE activity is the ratio of specific binding at the end of dissociation to specific binding at the end of 120 min of equilibration at 50 uM concentration to Adenosine A1 receptor; not significantly active. In outline: as §1
Test [5] addresses T3, Adenosine receptor A3 (Homo sapiens) (UniProt P0DMS8).
T3 sequence (whole entry): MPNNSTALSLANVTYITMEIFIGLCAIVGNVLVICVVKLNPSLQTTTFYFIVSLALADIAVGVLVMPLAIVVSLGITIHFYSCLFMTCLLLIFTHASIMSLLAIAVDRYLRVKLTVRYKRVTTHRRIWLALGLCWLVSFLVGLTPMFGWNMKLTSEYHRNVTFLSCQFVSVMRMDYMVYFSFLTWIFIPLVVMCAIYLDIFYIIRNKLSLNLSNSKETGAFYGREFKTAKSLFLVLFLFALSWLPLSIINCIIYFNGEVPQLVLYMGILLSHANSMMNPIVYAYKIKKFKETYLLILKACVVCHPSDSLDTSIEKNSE
Put plainly: Percent allosteric enhancer (AE) activity from ratio of specific binding to Adenosine A3 receptor at end of dissociation to that of 120 min of equilibration.

The target of test [6] is Adenosine receptor A2a (Homo sapiens) (UniProt P29274). Put plainly: Percent allosteric enhancer (AE) activity from ratio of specific binding to Adenosine A2A receptor at end of dissociation to that of 120 min of equilibration.
Test [7] has as its target T1, Adenosine receptor A1 (Homo sapiens). Put plainly: AE activity is the ratio of specific binding at the end of dissociation to specific binding at the end of 120 min of equilibration at 5 uM concentration to Adenosine A1 receptor; not significantly active. In outline: as §1

Sequence of Adenosine receptor A2a (Homo sapiens) (P29274 whole entry): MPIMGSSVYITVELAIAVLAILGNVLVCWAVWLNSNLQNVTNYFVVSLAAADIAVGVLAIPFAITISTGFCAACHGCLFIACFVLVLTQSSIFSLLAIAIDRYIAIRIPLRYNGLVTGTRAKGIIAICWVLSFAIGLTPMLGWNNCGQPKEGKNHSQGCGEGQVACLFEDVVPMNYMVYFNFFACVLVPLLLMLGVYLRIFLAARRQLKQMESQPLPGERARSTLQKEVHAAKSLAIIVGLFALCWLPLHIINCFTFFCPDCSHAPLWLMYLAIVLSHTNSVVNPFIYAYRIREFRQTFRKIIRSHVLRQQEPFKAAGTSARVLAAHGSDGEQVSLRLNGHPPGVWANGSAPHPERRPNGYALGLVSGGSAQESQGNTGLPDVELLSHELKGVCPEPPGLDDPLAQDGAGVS

`CCCCCOc1ccc2c(c1)CCc1sc(N)nc1-2`: the AE activity in test [1] is 41%.

The EC50 is the concentration at which the effect is half-maximal. A high value points to a need for much substance. In the case of `Nc1nc2c(s1)CCc1ccccc1-2`, the EC50 in test [2] was 17 µM. For the same compound, the AE activity in test [3] amounted to 80%.

For the compound `Nc1nc2c(s1)COc1ccccc1-2`, in test [3], the AE activity was determined as 62%.

`Nc1nc2c(s1)CCc1cc(OC(=O)c3ccccc3)ccc1-2`: the AE activity in test [1] stood at 54%.

As for `Nc1nc2c(s1)Cc1c(OC(=O)C3CCCCC3)cccc1-2`, the AE activity entry in test [4] was “inactive”.

As for `COc1cc2c(c(OC)c1OC)Cc1sc(N)nc1-2`, in test [1], the AE activity came to 60%. Also, the EC50 in test [2] is 17 µM.

With `COc1ccc2c(c1)CCc1sc(N)nc1-2`, the AE activity was found to be 8% in test [5], 18% in test [6] and 78% in test [3].

In the case of `Nc1nc2c(s1)-c1ccccc1C2`, in test [4], the AE activity result is “inactive”.

For `COc1cc2c(c(OC)c1OC)-c1nc(N)sc1C2`, in test [3], the AE activity was 24%.

As for `CC(=O)Oc1ccc2c(c1)CCc1sc(N)nc1-2`, the AE activity stood at 30% in test [5], 24% in test [6] and 95% in test [3].

With `Nc1nc2c(s1)CCCc1ccccc1-2`, the AE activity result in test [4] was “inactive”.

Consider `COc1cc2c(cc1OC)-c1nc(N)sc1C2`, for which the values for the AE activity in test [5], in test [6] and in test [3] were 29%, 36% and 78%, respectively.

For `Nc1nc2c(s1)CCCC2`, in test [3], the AE activity was found to be 19%.

As to `Nc1nc2c(s1)Cc1cc(Br)ccc1-2`, the AE activity result in test [4] was “inactive”.

Regarding `Nc1nc2c(s1)Cc1ccccc1-2`, the EC50 in test [2] stood at 38 µM. In test [3], the AE activity was determined as 91%.

For the compound `COc1ccc2c(c1)Cc1sc(N)nc1-2`, in test [2], it took 50 µM to reach a half-maximal effect (EC50). Besides, the AE activity in test [3] worked out at 66%.

As to `Nc1nc2c(s1)CCCCC2`, in test [4], the AE activity entry is “inactive”.

`Nc1nc2c(s1)CCc1cc(OC3C=CC=C3)ccc1-2`: the AE activity result in test [7] is “inactive”.

Regarding `Cc1cccc2c1Cc1sc(N)nc1-2`, the AE activity in test [3] was found to be 81%.

As to `CC(=O)Oc1cccc2c1Cc1sc(N)nc1-2`, the AE activity in test [1] worked out at 74%; in test [5], 22%; in test [6], 19%.

In turn, `Cc1ccc2c(c1)-c1nc(N)sc1C2` yielded an EC50 in test [2] of 4.2 µM. Also, in test [3], the AE activity is 72%.

Take `Nc1nc2c(s1)Cc1c(OC(=O)C3CCCC3)cccc1-2`: the EC50 in test [2] came to 4.5 µM. Moreover, the AE activity in test [3] came out at 85%.

As for `Nc1nc2c(s1)-c1ccccc1CC2`, the AE activity entry in test [4] was “inactive”.

Consider `CCCCCCCCOc1ccc2c(c1)CCc1sc(N)nc1-2`, for which, in test [1], the AE activity is 45%.
